# Experimental data as given in ChEMBL document CHEMBL1123568 (J Med Chem, 1987).
# Columns and labels:
# Type in all cases: functional
# Pseudomonas aeruginosa [1] = test: Antimicrobial activity against the Pseudomonas aeruginosa K 799/WT by 2-fold agar dilution method using brain-heart infusion agar.
# Escherichia coli [2] = test: Antimicrobial activity against the Escherichia coli JUHL by 2-fold agar dilution method using brain-heart infusion agar.
# Klebsiella pneumoniae = test: Antimicrobial activity against the klebsiella pneumoniae 8045 by 2-fold agar dilution method using brain-heart infusion agar.
# Enterococcus faecium = test: Antimicrobial activity against the faecium ATCC 8043 by 2-fold agar dilution method using brain-heart infusion agar.; conditions: ATCC 8043, Brain
# Streptococcus pyogenes [3] = test: Antimicrobial activity against the streptococcus pyogenes EES 61 by 2-fold agar dilution method using brain-heart infusion agar.
# Micrococcus luteus = test: Antimicrobial activity against the micrococcus luteus 9341 by 2-fold agar dilution method using brain-heart infusion agar.
# Streptococcus equinus = test: Antimicrobial activity against the streptococcus bovis A 5169 by 2-fold agar dilution method using brain-heart infusion agar.
# Staphylococcus aureus [4] = test: Antimicrobial activity against the Staphylococcus aureus ATCC 6538 P by 2-fold agar dilution method using brain-heart infusion agar.; conditions: ATCC 6538, Brain
# In short: (§1)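 Read-out is the MIC, found by twofold agar dilution in brain-heart infusion agar. Strains were Escherichia coli H560, Staphylococcus aureus 45 and Staphylococcus aureus ATCC 6538 P.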
# Pseudomonas aeruginosa [5] = test: Antimicrobial activity against the Pseudomonas aeruginosa K 799/61 by 2-fold agar dilution method using brain-heart infusion agar.
# Streptococcus pyogenes [6] = test: Antimicrobial activity against the streptococcus pyogenes 2548 by 2-fold agar dilution method using brain-heart infusion agar.
# Staphylococcus aureus [7] = test: Antimicrobial activity against the Staphylococcus aureus 45 by 2-fold agar dilution method using brain-heart infusion agar.; in short: as §1
# Acinetobacter = test: Antimicrobial activity against the acinetobacter sp. CMX 669 by 2-fold agar dilution method using brain-heart infusion agar.
# Escherichia coli [8] = test: Antimicrobial activity against the Escherichia coli H560 by 2-fold agar dilution method using brain-heart infusion agar.; in short: as §1
# Streptococcus agalactiae = test: Antimicrobial activity against the streptococcus agalactiae CMX 508 by 2-fold agar dilution method using brain-heart infusion agar.
# Klebsiella aerogenes = test: Antimicrobial activity against the enterobacter aerogenes ATCC 13048 by 2-fold agar dilution method using brain-heart infusion agar.; conditions: ATCC 13048, Brain
# [9] = test system: Staphylococcus epidermidis; test: Antimicrobial activity against the Staphylococcus epidermis 3519 by 2-fold agar dilution method using brain-heart infusion agar.
smiles,measurement,setting,value
C[C@@H]1COc2c(N3CCN(C)CC3)c(F)cc3c(=O)c(C(=O)O)cn1c23 [DEXTROFLOXACINE],MIC,Pseudomonas aeruginosa [1],9.75 µg/mL
same,MIC,Escherichia coli [2],1.21 µg/mL
same,MIC,Klebsiella pneumoniae,1.21 µg/mL
same,MIC,Enterococcus faecium,> 9.75 µg/mL
same,MIC,Streptococcus pyogenes [3],> 9.75 µg/mL
same,MIC,Micrococcus luteus,> 9.75 µg/mL
same,MIC,Streptococcus equinus,> 9.75 µg/mL
same,MIC,Staphylococcus aureus [4],4.8 µg/mL
same,MIC,Pseudomonas aeruginosa [5],1.21 µg/mL
same,MIC,Streptococcus pyogenes [6],> 9.75 µg/mL
same,MIC,Staphylococcus aureus [7],9.75 µg/mL
same,MIC,Acinetobacter,9.75 µg/mL
same,MIC,Escherichia coli [8],9.75 µg/mL
same,MIC,Streptococcus agalactiae,> 9.75 µg/mL
same,MIC,Klebsiella aerogenes,9.75 µg/mL
same,MIC,[9],4.8 µg/mL
C[C@H]1COc2c(N3CCN(C)CC3)c(F)cc3c(=O)c(C(=O)O)cn1c23.C[C@H]1COc2c(N3CCN(C)CC3)c(F)cc3c(=O)c(C(=O)O)cn1c23.O [LEVOFLOXACIN],MIC,Pseudomonas aeruginosa [1],< 0.04 µg/mL
same,MIC,Escherichia coli [2],0.07 µg/mL
same,MIC,Klebsiella pneumoniae,< 0.04 µg/mL
same,MIC,Enterococcus faecium,0.46 µg/mL
same,MIC,Streptococcus pyogenes [3],0.46 µg/mL
same,MIC,Micrococcus luteus,1.21 µg/mL
same,MIC,Streptococcus equinus,1.21 µg/mL
same,MIC,Staphylococcus aureus [4],0.15 µg/mL
same,MIC,Pseudomonas aeruginosa [5],0.07 µg/mL
same,MIC,Streptococcus pyogenes [6],0.26 µg/mL
same,MIC,Staphylococcus aureus [7],0.3 µg/mL
same,MIC,Acinetobacter,0.3 µg/mL
same,MIC,Escherichia coli [8],0.04 µg/mL
same,MIC,Streptococcus agalactiae,1.21 µg/mL
same,MIC,Klebsiella aerogenes,0.07 µg/mL
same,MIC,[9],0.3 µg/mL
CC1COc2c(N3CCN(C)CC3)c(F)cc3c(=O)c(C(=O)O)cn1c23 (stereo not drawn) [OFLOXACIN],MIC,Pseudomonas aeruginosa [1],0.39 µg/mL
same,MIC,Escherichia coli [2],0.05 µg/mL
same,MIC,Klebsiella pneumoniae,0.05 µg/mL
same,MIC,Enterococcus faecium,0.78 µg/mL
same,MIC,Streptococcus pyogenes [3],0.78 µg/mL
same,MIC,Micrococcus luteus,3.1 µg/mL
same,MIC,Streptococcus equinus,1.56 µg/mL
same,MIC,Staphylococcus aureus [4],0.2 µg/mL
same,MIC,Pseudomonas aeruginosa [5],0.1 µg/mL
same,MIC,Streptococcus pyogenes [6],0.39 µg/mL
same,MIC,Staphylococcus aureus [7],0.39 µg/mL
same,MIC,Acinetobacter,0.39 µg/mL
same,MIC,Escherichia coli [8],0.1 µg/mL
same,MIC,Streptococcus agalactiae,1.56 µg/mL
same,MIC,Klebsiella aerogenes,0.2 µg/mL
same,MIC,[9],0.39 µg/mL
